# Only some compounds are listed: those with a hit (about 2.9% of all), similar ones and a draw of the others.
# SENP7 inh: SENP7 protease inhibition. inhibition, % at 5 µM. Q9BQF6. 330,000 tested, 1.5% active. recombinant SENP7, Z-RLRGG-aminoluciferin luminescence, 40 min;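 active = inhibition above about 50% at the single test dose, limit read from the data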;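 also: plate controls were DMSO with enzyme for no effect and no enzyme buffer wells for full effect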
# SENP1 inh: inhibitors of human SENP1 SUMO protease catalytic domain; Q9P0U3; recombinant SENP1 catalytic domain, CyPet-SUMO1-YPet FRET cleavage; inhibition, % at 10 µM; 360,000 tested, 0.21% active;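 active = inhibition at least 30% at 10 µM, raw YFP signal under a set limit, fluorescence ratio 0.5 to 1.5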;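 also: 0% = enzyme with DMSO and 100% = no enzyme wells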
#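 Material: hSENP1 catalytic domain, recombinant; medium: Tris pH 8 with BME, BSA, NP40 and catalase; compound: single concentration of 10 µM compound, 0.5% DMSO final; technique: FRET read of cyan and yellow fluorescence; timing: 50 min enzyme reaction, room temperature, light-protected; reagent: SFCypet-SUMO1-SFYpet substrate at 25 nM; control set: no-enzyme low, enzyme-DMSO high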
# SENP6 block: SENP6 protease inhibition; Q9GZR1; 330,000 tested, 1.8% active; AID 2599; inhibition, % at 10 µM; Recombinant SENP6 catalytic domain, aminoluciferin luminescence;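 active = inhibition above about 50% at the single tested dose, limit read from the data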;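 also: plate controls were DMSO wells with enzyme for no effect and DMSO wells lacking enzyme for full effect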
# Target sequence (Q9GZR1 628-1112 limits assumed): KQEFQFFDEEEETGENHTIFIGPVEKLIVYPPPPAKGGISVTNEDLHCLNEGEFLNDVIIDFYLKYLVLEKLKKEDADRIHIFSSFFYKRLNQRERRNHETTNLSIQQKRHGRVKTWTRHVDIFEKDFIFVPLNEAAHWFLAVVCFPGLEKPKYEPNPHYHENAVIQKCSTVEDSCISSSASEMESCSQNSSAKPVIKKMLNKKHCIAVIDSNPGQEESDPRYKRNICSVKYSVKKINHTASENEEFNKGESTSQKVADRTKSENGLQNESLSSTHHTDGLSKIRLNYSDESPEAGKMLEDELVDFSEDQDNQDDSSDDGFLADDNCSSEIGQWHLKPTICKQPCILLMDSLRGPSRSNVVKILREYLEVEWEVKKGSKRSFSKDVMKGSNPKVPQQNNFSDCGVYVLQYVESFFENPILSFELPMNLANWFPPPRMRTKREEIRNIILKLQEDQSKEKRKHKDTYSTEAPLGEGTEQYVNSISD
# SENP8 block-1: SENP8 (human) protease inhibition; recombinant SENP8, Nedd8 substrate fluorescence; inhibition, % at 20 µM; 360,000 tested, 0.64% active; in the data active = inhibition mostly above about 40%, no sharp cut-off; inactive = mostly below about 27%
# Target sequence (Q96LD8 whole entry, looked up): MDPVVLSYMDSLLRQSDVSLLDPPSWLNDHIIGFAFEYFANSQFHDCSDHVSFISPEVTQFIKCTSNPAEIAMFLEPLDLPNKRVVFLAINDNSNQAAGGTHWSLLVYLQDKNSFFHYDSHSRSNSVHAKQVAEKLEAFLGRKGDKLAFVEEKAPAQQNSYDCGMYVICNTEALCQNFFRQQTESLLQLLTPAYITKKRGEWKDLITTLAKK
# HSP90 inh: HSP90 refolding inhibition in rabbit reticulocyte lysate; 290,000 tested, 0.91% active; AID 1789; inhibition, % at 5.6 µM; luciferase refolding luminescence, 3 h;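 active = inhibition above the screen-wide mean plus 3 SD, computed separately per campaign, cut at about 16% in these data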;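 also: 0% = DMSO wells and 100% = 60 µM geldanamycin wells; inhibitors lower the luminescence because luciferase stays unfolded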
# SENP8 block-2: blocks the human protease SENP8; Q96LD8; purified SENP8, Z-RLRGG-aminoluciferin cleavage, luminescence; inhibition, % at 10 µM; 330,000 tested, 1.2% active; in the data active = inhibition above about 50%
# HSP90 confirm: HSP90 inhibition, confirmation assay. shares compounds with HSP90 inh. rabbit reticulocyte lysate, luciferase refolding luminescence, 3 h. inhibition, % at 5.9 µM. 2,300 tested, 64% active. AID 1846; in the data active = inhibition above about 18%;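 also: 0% = vehicle wells and 100% = reference inhibitor wells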
# FLuc counter: counter-screen for HSP90 inhibitors: inhibitors of firefly luciferase; inhibition, % at 5.9 µM; 2,300 tested, 48% active; purified native firefly luciferase, luminescence; shares compounds with HSP90 inh; AID 1847;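 active = inhibition above the mean inhibition of all tested sample wells plus 3 SD, cut at about 10% in these data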;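 also: 0% = DMSO with luciferase and 100% = wells lacking luciferase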
# The depositor's hits bear a star; / = not tested or not shown.
SMILES,SENP7 inh,SENP1 inh,SENP6 block,SENP8 block-1,HSP90 inh,SENP8 block-2,HSP90 confirm,FLuc counter
O=S(=O)(CCSc1nc2ccccc2s1)c1nc2ccccc2s1,6.0,0.9,7.6,5.2,1.5,0.9,/,/
O=S(=O)(Nc1ncn[nH]1)c1ccc(Cl)cc1,1.3,-76.2,10.6,10.0,7.8,-4.6,/,/
CCCC(c1nnnn1CCc1ccccc1)N1CCC(C(N)=O)CC1 (stereo not given),1.8,1.2,3.6,21.1,-0.7,-6.7,/,/
COc1cc(SC)ccc1C(=O)Nc1ccccn1,44.2,-0.1,47.2,14.5,18.4*,17.7,46.8*,38.3*
COc1cc(N(C(C)=O)c2ccc(O)cc2)c2ncccc2c1,/,2.7,/,19.8,/,/,/,/
O=C(Nc1ccc2nc3n(c(=O)c2c1)CCCCC3)c1c(F)ccc([N+](=O)[O-])c1F,-1.7,3.0,6.5,15.2,24.4*,-2.5,5.5,2.7
O=C(Nc1ccc2nc3n(c(=O)c2c1)CCCCC3)c1cc([N+](=O)[O-])ccc1F,1.2,0.8,1.1,11.5,33.8*,-3.8,15.0,4.4
Nc1cc(OCC(F)(F)F)cc([N+](=O)[O-])c1,-5.6,-0.6,-9.6,17.3,0.3,-8.9,/,/
CC(C)(C)C(=O)N1CCN(c2ccc(NC(=O)c3ccco3)cc2)CC1,0.1,2.4,-21.7,2.5,-4.8,-1.7,/,/
CNC1=C(N(C(C)=O)c2ccc(Br)cc2)C(=O)c2ccccc2C1=O,/,0.8,/,84.5*,63.0*,/,11.9,-7.5
CCn1cc(CN2CCCC(C(=O)Nc3cccc(-c4cc5ccccc5[nH]4)c3)C2)c(C)n1 (stereo not given),0.4,-3.8,-9.8,-336.6,-0.7,-0.7,/,/
CC(C)n1cc(CN2CCCC(C(=O)Nc3cccc(-c4cc5ccccc5[nH]4)c3)C2)cn1 (stereo not given),-5.3,-2.6,5.0,-417.9,18.2*,-7.0,10.8,-6.2
C#CCOCCOCCOCCNc1nc(N2CCOCC2)nc(N2CCN(C(=O)[C@H](Cc3cc4ccccc4[nH]3)n3cc([C@@H](N)CC(C)C)nn3)CC2)n1,-7.1,-22.2,-32.1,-22.8,6.1,-17.6,/,/
Cc1cccc(Oc2ccc3c(c2)cc(C(=O)O)n3C)c1,1.4,-1.0,4.5,-16.0,-0.1,3.1,/,/
COc1ccc(OC)c(N(CC(=O)N2CCN(Cc3ccccc3)CC2)S(C)(=O)=O)c1,5.4,-0.5,5.3,-2.9,19.8*,-5.2,-1.5,-5.6
[O-]C1=N[N+](=C(c2ccccc2)c2ccccc2)C1,/,3.2,/,17.6,/,/,/,/
COc1ccc(-c2nn(-c3ccccc3)cc2C(=O)O)cc1OC,-2.4,1.1,-13.7,5.4,5.5,-6.4,/,/
CC(C)(C)C(=O)Nc1ccc(/C=C/C(=O)c2ccco2)cc1,-16.9,-5.7,-4.2,-225.0,26.2*,-18.2,39.9*,49.9*
COc1cc(C=C2C(=O)c3ccccc3C2=O)cc(OC)c1OC,11.3,5.1,7.8,18.7,21.1*,-6.4,-6.2,-8.2
CCc1ccc(-c2cn3nc(C)c(C)nc3n2)cc1,-1.2,-26.1,23.0,-275.7,11.9,26.9,/,/
CC(C)(C)C(=O)Nc1ccc(NC(=O)c2ccco2)nc1,3.0,1.3,1.2,7.5,91.4*,-6.0,88.8*,83.7*
O=C(O)c1cccc(-c2ccc(/C=N/NC(=O)c3cccnc3)o2)c1,2.3,-6.4,11.2,-271.8,5.5,14.9,/,/
Cc1cc(C)cc(Nc2ncc3c(n2)CCCC3=O)c1,3.4,0.6,-5.1,-26.7,17.4*,-14.2,42.7*,23.3*
O=C(O)c1ccc(Cn2cc(/C=C\[N+](=O)[O-])c3ccccc32)o1,-8.4,-6.9,3.3,1.3,43.4*,-1.1,3.7,-5.4
CC1(C(=O)NCc2cccs2)Cc2c(-c3ccc4c(c3)OCO4)ccnc2O1 (stereo not given),/,-0.9,/,-59.5,/,/,/,/
SMILES,SENP7 inh,SENP1 inh,SENP6 block,SENP8 block-1,HSP90 inh,SENP8 block-2,HSP90 confirm,FLuc counter
CCCS(=O)(=O)NC(=O)C1(C)CCCN(C(=O)c2ccc(C#N)cc2)C1 (stereo not given),/,4.5,/,10.3,/,/,/,/
CCCCOC(=O)CCN1C(=O)/C(=C2\SC(=S)N(CCC(=O)OCCCC)C2=O)SC1=S,-9.8,0.5,8.0,11.3,-2.6,-10.0,/,/
Cc1ccccc1NC(=O)N1CCCC(c2nc(-c3ccc(C(C)C)cc3)no2)C1 (stereo not given),-1.1,0.8,-6.5,12.8,69.9*,7.4,3.5,-24.2
COc1ccccc1NS(=O)(=O)c1cc(NC(=O)CNC(=O)c2ccc(C)s2)ccc1Cl,-6.4,-0.7,-11.3,2.7,-1.7,-5.9,/,/
CCOc1ccc(/C=N/NC(=O)c2ccccc2NC(=O)c2ccc(OC)cc2)cc1,2.0,1.2,-1.3,-105.8,18.6*,-12.1,10.5,-25.0
CCC(C)c1ccc2oc(-c3ccc(NC(=O)Cn4cnc5c(=O)n(C)c(=O)n(C)c54)cc3)nc2c1 (stereo not given),-12.2,-4.7,-16.6,-278.4,26.1*,-14.0,27.5*,17.5*
C#CCOCCOCCOCCNc1nc(N2CCN(C(=O)[C@H](Cc3cc4ccccc4[nH]3)n3cc([C@@H](N)C(C)CC)nn3)CC2)nc(N2CCN(C(=O)[C@H](Cc3cc4ccccc4[nH]3)n3cc([C@@H](N)Cc4ccc(O)cc4)nn3)CC2)n1 (stereo not given in full),34.7,/,-27.3,/,21.1*,-18.5,27.2*,-8.0
O=C(N/N=C/c1ccc(O)cc1)c1ccc(NC(=O)c2ccccc2Br)cc1,-5.1,-0.2,-20.3,-182.1,19.9*,-7.1,1.4,-5.2
O=c1c2ccccc2ncn1Cc1ccc(Cl)c(Cl)c1,3.9,-0.8,-4.2,6.1,-3.9,-0.2,/,/
CC(=O)N/N=C\c1cccc(OC/C=C/c2ccccc2)c1,-2.6,0.7,-14.7,-6.7,20.9*,-0.7,18.6*,-12.6
C[C@H](NC(=O)c1nc[nH]c1C(=O)NCC(=O)OCc1ccccc1)C(=O)OC(C)(C)C,1.5,3.0,12.9,4.5,62.0*,0.9,-9.6,-16.5
CCCCN1C(=O)CCC(C(=O)O)C1c1ccc([N+](=O)[O-])cc1 (stereo not given),-0.8,0.6,-0.1,9.5,2.5,45.0,/,/
Cc1c(OCc2ccccc2)c(=O)ccn1Cc1ccccc1,4.0,0.6,-6.6,15.9,19.5*,0.3,-7.0,-17.0
CCN(CC)c1ccc2cc(-c3nc4ccccc4[nH]3)c(=O)oc2c1,95.5*,-20.9,69.2*,-321.7,34.5*,51.2*,68.1*,67.3*
Cc1nc(N)sc1-c1csc(Nc2ccccc2)n1,2.2,-10.4,14.4,-13.2,25.5*,-2.4,-5.0,-16.1
